In brackets after ≈: the same amount, converted by molar mass. Activity calls are given as the source filed them. The calls are words filed in the database; no cut-off is given here.
Experiments:
Type in all cases: functional
[1] = tested on: Staphylococcus epidermidis; test: Antimicrobial activity against Staphylococcus epidermidis isolate OR1 treated in solution at 45 degC after 24 hrs; conditions: isolate OR1, 24 h
Outline: (§1)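 Antimicrobials, as powder or in solution as used for MIC testing, held at 45°C for 1 and 24 h in three independent experiments. MICs were then determined by the CLSI microtiter plate method in cation-adjusted Mueller-Hinton medium, with MHB containing 50 μg/ml calcium for daptomycin. Values are median (range) […] in mg/liter.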

Staphylococcus [2] = test: Antimicrobial activity against coagulase-negative Staphylococcus isolated from human preoperative skin by […]
[3] = tested on: Staphylococcus epidermidis; test: Antimicrobial activity against Staphylococcus epidermidis DSM3269 by […]
Staphylococcus aureus [4] = test: Antimicrobial activity against Staphylococcus aureus ATCC 29213 administered as powder at 45 degC after 24 hrs; conditions: ATCC 29213, 24 h; outline: as §1
Staphylococcus [5] = test: Antimicrobial activity against Staphylococcus isolates biofilms assessed as decrease in bacterial load at 25 mg/litre at ambient temperature of 45 degC after 24 hrs relative to baseline
Outline: (§2)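 24-h static biofilms of the staphylococcal isolates were exposed to drug for 24 h at 35, 40 or 45°C. Biofilms were not fixed but scraped off and resuspended in MHB, then serially diluted and 0.1 ml plated on blood agar, read after 48 h at 35°C in ambient air. Done in duplicate as mean log10 CFU/ml; log reduction was taken versus untreated biofilm.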

Staphylococcus aureus [6] = test: Antimicrobial activity against Staphylococcus aureus isolated from human prosthetic joint infection site by […]
Staphylococcus [7] = test: Antimicrobial activity against Staphylococcus isolates biofilms assessed as decrease in bacterial load at 100 mg/litre at ambient temperature of 40 degC after 24 hrs relative to baseline; outline: as §2
Staphylococcus aureus [8] = test: Antimicrobial activity against Staphylococcus aureus isolated from human preoperative skin by […]
Staphylococcus [9] = test: Antimicrobial activity against coagulase-negative Staphylococcus isolated from human prosthetic joint infection site by […]
Staphylococcus [10] = test: Antimicrobial activity against Staphylococcus isolates biofilms assessed as decrease in bacterial load at 100 mg/litre at ambient temperature of 35 degC after 24 hrs relative to baseline; outline: as §2
Staphylococcus [11] = test: Antimicrobial activity against Staphylococcus isolates biofilms assessed as decrease in bacterial load at 100 mg/litre at ambient temperature of 45 degC after 24 hrs relative to baseline; outline: as §2
Staphylococcus aureus [12] = test: Antimicrobial activity against Staphylococcus aureus ATCC 29213 by […]
[13] = tested on: Staphylococcus epidermidis; test: Antimicrobial activity against Staphylococcus epidermidis isolate KO8 isolated from healthy human skin by […]
Staphylococcus [14] = test: Antimicrobial activity against Staphylococcus isolates biofilms assessed as change in optical density ratio of biofilms at 50 mg/litre at ambient temperature of 35 degC after 24 hrs relative to baseline
Outline: (§3)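 Static microtiter biofilms of 34 clinical S. aureus and CoNS isolates from orthopedic implant infections or preoperative skin, plus reference strains. Inoculum was McFarland 0.5 diluted 1:100 in calcium-supplemented MHB, grown 24 h at 35°C in ambient air. Established biofilms were exposed to drug for 24 h at 35, 40 or 45°C, then formalin-fixed and stained with 1% crystal violet for 5 min, and OD read at 550 nm in quadruplicate.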

Staphylococcus [15] = test: Antimicrobial activity against Staphylococcus isolates biofilms assessed as change in optical density ratio of biofilms at 100 mg/litre at ambient temperature of 40 degC after 24 hrs relative to baseline; outline: as §3
Staphylococcus [16] = test: Antimicrobial activity against Staphylococcus isolates biofilms assessed as decrease in bacterial load at 500 mg/litre at ambient temperature of 40 degC after 24 hrs relative to baseline; outline: as §2
Staphylococcus [17] = test: Antimicrobial activity against Staphylococcus isolates biofilms assessed as change in optical density ratio of biofilms at 500 mg/litre at ambient temperature of 45 degC after 24 hrs relative to baseline; outline: as §3
Staphylococcus [18] = test: Antimicrobial activity against Staphylococcus isolates biofilms assessed as change in optical density ratio of biofilms at 100 mg/litre at ambient temperature of 35 degC after 24 hrs relative to baseline; outline: as §3
Staphylococcus [19] = test: Antimicrobial activity against Staphylococcus isolates biofilms assessed as change in optical density ratio of biofilms at 500 mg/litre at ambient temperature of 40 degC after 24 hrs relative to baseline; outline: as §3
Staphylococcus [20] = test: Antimicrobial activity against Staphylococcus isolates biofilms assessed as change in optical density ratio of biofilms at 500 mg/litre at ambient temperature of 35 degC after 24 hrs relative to baseline; outline: as §3
Staphylococcus [21] = test: Antimicrobial activity against Staphylococcus isolates biofilms assessed as change in optical density ratio of biofilms at 50 mg/litre at ambient temperature of 40 degC after 24 hrs relative to baseline; outline: as §3
Staphylococcus [22] = test: Antimicrobial activity against Staphylococcus isolates biofilms assessed as change in optical density ratio of biofilms at 50 mg/litre at ambient temperature of 45 degC after 24 hrs relative to baseline; outline: as §3
Staphylococcus [23] = test: Antimicrobial activity against Staphylococcus isolates biofilms assessed as change in optical density ratio of biofilms at 100 mg/litre at ambient temperature of 45 degC after 24 hrs relative to baseline; outline: as §3
Staphylococcus [24] = test: Antimicrobial activity against Staphylococcus isolates biofilms assessed as decrease in bacterial load at 500 mg/litre at ambient temperature of 45 degC after 24 hrs relative to baseline; outline: as §2

MIC [1] [µg/mL] | MIC (Staphylococcus [2]) [µg/mL] | MIC [3] [µg/mL] | MIC (Staphylococcus aureus [4]) [µg/mL] | MIC (Staphylococcus aureus [6]) [µg/mL] | MIC (Staphylococcus aureus [8]) [µg/mL] | MIC (Staphylococcus [9]) [µg/mL] | MIC (Staphylococcus aureus [12]) [µg/mL] | SMILES | MIC [13] [µg/mL] | further results
1 (≈ 0.617 µM) | 0.25 (≈ 0.154 µM) | 0.25 (≈ 0.154 µM) | 0.5 (≈ 0.309 µM) | 0.125 (≈ 0.0771 µM) | 0.125 (≈ 0.0771 µM) | 0.125 (≈ 0.0771 µM) | 0.125 (≈ 0.0771 µM) | CCCCCCCCCC(=O)N[C@@H](Cc1c[nH]c2ccccc12)C(=O)N[C@H](CC(N)=O)C(=O)N[C@@H](CC(=O)O)C(=O)N[C@@H]1C(=O)NCC(=O)N[C@@H](CCCN)C(=O)N[C@@H](CC(=O)O)C(=O)N[C@H](C)C(=O)N[C@@H](CC(=O)O)C(=O)NCC(=O)N[C@H](CO)C(=O)N[C@@H]([C@H](C)CC(=O)O)C(=O)N[C@@H](CC(=O)c2ccccc2N)C(=O)O[C@@H]1C | 0.25 (≈ 0.154 µM) | fold change (FC) (Staphylococcus [5]): 1.2; fold change (FC) (Staphylococcus [7]): 3.6; fold change (FC) (Staphylococcus [10]): 2; fold change (FC) (Staphylococcus [11]): 3.3
2 (≈ 4.32 µM) | 0.25 (≈ 0.541 µM) | 0.5 (≈ 1.08 µM) | 0.25 (≈ 0.541 µM) | 1 (≈ 2.16 µM) | 0.25 (≈ 0.541 µM) | 1 (≈ 2.16 µM) | 0.5 (≈ 1.08 µM) | Cn1nnnc1SCC1=C(C(=O)O)N2C(=O)[C@@H](NC(=O)[C@H](O)c3ccccc3)[C@H]2SC1 [CEFAMANDOLE] | 0.25 (≈ 0.541 µM) | Ratio (Staphylococcus [14]): 1.29; Ratio (Staphylococcus [15]): 1.06; fold change (FC) (Staphylococcus [16]): 2; Ratio (Staphylococcus [17]): 0.65; Ratio (Staphylococcus [18]): 1.12; Ratio (Staphylococcus [19]): 0.62; Ratio (Staphylococcus [20]): 1.27; Ratio (Staphylococcus [21]): 1.07; Ratio (Staphylococcus [22]): 0.86; Ratio (Staphylococcus [23]): 0.63; Activity (Staphylococcus [10]): inactive; fold change (FC) (Staphylococcus [24]): 2
